Data as given in ChEMBL document CHEMBL1123435, “Synthesis of 11H-pyridocarbazoles and derivatives. Comparison of their DNA binding and antitumor activity with those of 6H- and 7H-pyridocarbazoles” (1986).

Legend:
L1210 [1] = test: Dose required to inhibit the cloning efficiency to a factor of 0.37 after 24-h exposure to the drug; type: functional; settings: Mus musculus, L1210, 24 h
In short: (§1)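 Exponentially growing L1210 cells (1 × 10⁵/mL) in RPMI 1640 with 10% fetal calf serum were exposed to the drug for 24 h at 37 °C. They were then diluted to 250 and 500 cells/mL and plated in Noble agar. After 14 days at 37 °C in 5% CO2, colonies >0.2 mm were counted, in triplicate per concentration. CE37 (cloning efficiency reduced to 0.37) was read from dose-response curves.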

Calf thymus DNA = test: Binding affinity towards calf thymus DNA, at pH 5; type: nucleic-acid assay; settings: Bos taurus
In short: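 Affinity for sonicated calf thymus DNA determined by ethidium bromide competition by fluorescence. Four cells were run together: buffer, DNA (1.5 μg/mL), and drug at 3 and 6 μg/mL plus DNA. Ethidium bromide (50 μg/mL of buffer) was added in aliquots, and apparent constants were derived from Scatchard plots of competition. Where a ligand fluoresces strongly when bound, direct fluorometric titration was used instead.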

L1210 [2] = test: Inhibitory activity against L1210 cell culture; type: functional; settings: Mus musculus, read-out: ED50 (the source's name)
In short: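 L1210 cells in exponential growth (1 × 10⁵/mL) were held for 24 h at 37 °C in RPMI 1640 with 10% fetal calf serum across a range of drug concentrations. Total cells were counted electronically. Duplicate treated cultures were expressed as a percentage of triplicate untreated controls. ED50 came from linear regression of percent residual cells against concentration on a semilog scale.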

L1210 [3] = test: Dose required to inhibit the cloning efficiency to a factor of 0.37 after 24-h exposure to the drug in L1210 cell; type: functional; settings: Mus musculus, L1210, 24 h; in short: as §1

## C[n+]1cccc2c3[nH]c4ccccc4c3ccc21.[I-]
L1210 [1]
  EC37: > 1 µg/mL
Calf thymus DNA
  K app: 10000 M⁻¹
L1210 [2]
  EC50: > 1 µg/mL

## COc1ccc2[nH]c3c4c[n+](C)ccc4c(C)cc3c2c1
Calf thymus DNA
  K app: 100000 M⁻¹

## c1cnc2c(c1)ccc1c3ccccc3[nH]c12
Calf thymus DNA
  K app: 100000 M⁻¹

## COc1ccc2[nH]c3c(ccc4cccnc43)c2c1
Calf thymus DNA
  K app: 100000 M⁻¹

## Cl.Oc1ccc2[nH]c3c(ccc4cccnc43)c2c1
L1210 [1]
  EC37: > 1 µg/mL
Calf thymus DNA
  K app: 20000 M⁻¹
L1210 [2]
  EC50: > 1 µg/mL

## Cc1cc2c3cc(O)ccc3[nH]c2c2c[n+](C)ccc12.[I-]
L1210 [1]
  EC37: > 1 µg/mL
Calf thymus DNA
  K app: 1e+06 M⁻¹
L1210 [2]
  EC50: > 1 µg/mL

## COc1ccc2[nH]c3c4cc[n+](C)cc4ccc3c2c1.[I-]
L1210 [1]
  EC37: > 1 µg/mL
Calf thymus DNA
  K app: 25000 M⁻¹
L1210 [2]
  EC50: > 1 µg/mL

## C[n+]1cccc2c3[nH]c4ccc(O)cc4c3ccc21.[I-]
L1210 [1]
  EC37: > 1 µg/mL
Calf thymus DNA
  K app: 100000 M⁻¹
L1210 [2]
  EC50: > 1 µg/mL

## CC(=O)[O-].Cc1c2cc[n+](C)cc2c(C)c2c1[nH]c1ccccc12
L1210 [3]
  EC37: 0.4 µg/mL
Calf thymus DNA
  K app: 230000 M⁻¹
L1210 [2]
  EC50: 0.544 µg/mL

## CC(=O)[O-].Cc1c2cc[n+](C)cc2c(C)c2c1[nH]c1ccc(O)cc12 [ELLIPTINIUM ACETATE]
L1210 [1]
  EC37: 0.013 µg/mL
Calf thymus DNA
  K app: 1.3e+06 M⁻¹
L1210 [2]
  EC50: 0.06 µg/mL

## C[n+]1ccc2ccc3[nH]c4ccc(O)cc4c3c2c1.[I-]
Calf thymus DNA
  K app: 180000 M⁻¹
L1210 [2]
  EC50: 0.12 µg/mL

## Cc1cc2c3ccccc3[nH]c2c2c[n+](C)ccc12.[I-]
L1210 [1]
  EC37: > 1 µg/mL
Calf thymus DNA
  K app: 100000 M⁻¹
L1210 [2]
  EC50: > 1 µg/mL

## COc1ccc2[nH]c3ccc4cc[n+](C)cc4c3c2c1.[I-]
Calf thymus DNA
  K app: 300000 M⁻¹
L1210 [2]
  EC50: 0.38 µg/mL

## C[n+]1ccc2c(ccc3c4ccccc4[nH]c23)c1.[I-]
L1210 [1]
  EC37: > 1 µg/mL
Calf thymus DNA
  K app: 20000 M⁻¹
L1210 [2]
  EC50: > 1 µg/mL

## COc1ccc2[nH]c3c(ccc4c3ccc[n+]4C)c2c1
Calf thymus DNA
  K app: 60000 M⁻¹
